Source: ChEMBL document CHEMBL2163280 (J Med Chem, 2012)
Active and inactive are the calls of the source. The calls are words filed in the database; no cut-off is given here.

Experiments:
Liver microsomes [1] = experiment: Drug metabolism in rat liver microsomes assessed as unchanged parent compound at 1 to 10 uM; format: ADME, Microsome; conditions: TDE = time-dependent effect
CYP2C19 [2] = biological target: T1, CYP2C19 (Homo sapiens, UniProt P33261); experiment: Inhibition of human liver microsome CYP2C19 using mephenytoin as substrate assessed as residual activity at 1 uM; format: ADME; conditions: human liver microsomes, probe mephenytoin, read-out: Activity
T1 sequence (P33261 whole entry, canonical isoform): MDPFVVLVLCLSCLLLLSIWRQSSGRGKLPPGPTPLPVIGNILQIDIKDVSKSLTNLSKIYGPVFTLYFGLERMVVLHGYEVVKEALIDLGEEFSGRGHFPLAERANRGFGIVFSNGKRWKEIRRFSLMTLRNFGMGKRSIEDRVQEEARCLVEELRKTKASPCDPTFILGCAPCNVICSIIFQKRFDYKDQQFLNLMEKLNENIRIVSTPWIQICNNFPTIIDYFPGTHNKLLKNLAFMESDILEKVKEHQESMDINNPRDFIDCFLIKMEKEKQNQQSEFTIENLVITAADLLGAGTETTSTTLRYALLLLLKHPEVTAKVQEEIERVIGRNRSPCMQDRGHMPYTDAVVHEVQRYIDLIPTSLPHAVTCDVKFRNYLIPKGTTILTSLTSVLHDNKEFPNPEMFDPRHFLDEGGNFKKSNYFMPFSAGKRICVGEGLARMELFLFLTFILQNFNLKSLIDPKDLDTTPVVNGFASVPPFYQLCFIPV
Method in brief: (§1)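 Human liver microsomes in a high-throughput multiple-CYP assay covering CYP1A2, 2B6, 2C9, 2C19, 2D6 and 3A4. Test compound at 1 and 10 μM; isoform activity expressed as % of control.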

[3] = Inhibition of serotonin receptor at 10 uM
[4] = biological target: T2, Neuronal acetylcholine receptors; alpha-3/beta-4, alpha-5, beta-2 (Homo sapiens) (UniProt P17787+P30926+P32297+P30532); experiment: Inhibition of alpha3beta4alpha5beta2 nACHR in human SH-SY5Y cells at 10 uM by 86Rb+ efflux assay; format: cell-based
T2 sequence (P17787 whole entry, looked up): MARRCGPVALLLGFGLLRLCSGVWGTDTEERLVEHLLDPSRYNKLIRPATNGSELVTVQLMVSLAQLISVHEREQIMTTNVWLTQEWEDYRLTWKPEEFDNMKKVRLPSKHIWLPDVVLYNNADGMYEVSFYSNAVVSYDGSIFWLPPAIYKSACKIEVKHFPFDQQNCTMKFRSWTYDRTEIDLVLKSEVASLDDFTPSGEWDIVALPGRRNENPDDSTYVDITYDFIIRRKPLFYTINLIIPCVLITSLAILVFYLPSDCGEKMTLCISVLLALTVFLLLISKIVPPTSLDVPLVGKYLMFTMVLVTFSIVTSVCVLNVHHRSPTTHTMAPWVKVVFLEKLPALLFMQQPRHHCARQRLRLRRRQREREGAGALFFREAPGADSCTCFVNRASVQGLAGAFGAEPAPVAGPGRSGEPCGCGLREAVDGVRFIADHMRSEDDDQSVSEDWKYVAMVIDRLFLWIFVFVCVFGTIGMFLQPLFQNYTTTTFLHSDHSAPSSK
T2 sequence (P30532 whole entry, looked up): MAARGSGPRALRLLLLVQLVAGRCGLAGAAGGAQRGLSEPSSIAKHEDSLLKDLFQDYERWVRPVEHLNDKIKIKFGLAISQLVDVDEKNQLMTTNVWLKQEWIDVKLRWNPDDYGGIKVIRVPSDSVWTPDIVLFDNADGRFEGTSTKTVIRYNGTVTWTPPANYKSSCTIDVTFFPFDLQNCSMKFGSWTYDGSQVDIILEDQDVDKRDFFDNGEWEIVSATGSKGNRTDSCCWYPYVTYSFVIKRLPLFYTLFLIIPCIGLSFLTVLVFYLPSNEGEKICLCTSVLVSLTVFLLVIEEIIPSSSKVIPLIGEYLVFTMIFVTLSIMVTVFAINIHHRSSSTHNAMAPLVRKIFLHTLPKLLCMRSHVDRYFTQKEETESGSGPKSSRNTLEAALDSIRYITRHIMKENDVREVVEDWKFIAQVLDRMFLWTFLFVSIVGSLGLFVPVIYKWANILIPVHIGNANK
T2 sequence (P30926 whole entry, looked up): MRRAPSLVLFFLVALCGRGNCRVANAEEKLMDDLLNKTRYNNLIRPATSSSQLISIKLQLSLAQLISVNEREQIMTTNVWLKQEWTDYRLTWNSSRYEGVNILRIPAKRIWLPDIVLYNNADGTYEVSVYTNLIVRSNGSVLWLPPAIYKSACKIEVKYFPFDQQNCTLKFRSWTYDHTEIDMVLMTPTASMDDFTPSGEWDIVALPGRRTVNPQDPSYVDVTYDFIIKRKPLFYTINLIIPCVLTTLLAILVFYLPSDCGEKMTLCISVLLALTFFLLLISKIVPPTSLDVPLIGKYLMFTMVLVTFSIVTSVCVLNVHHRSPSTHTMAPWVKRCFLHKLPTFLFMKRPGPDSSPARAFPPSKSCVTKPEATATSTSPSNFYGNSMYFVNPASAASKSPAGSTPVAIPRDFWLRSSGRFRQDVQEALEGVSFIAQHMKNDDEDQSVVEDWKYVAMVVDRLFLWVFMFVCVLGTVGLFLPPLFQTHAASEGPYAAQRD
T2 sequence (P32297 whole entry, looked up): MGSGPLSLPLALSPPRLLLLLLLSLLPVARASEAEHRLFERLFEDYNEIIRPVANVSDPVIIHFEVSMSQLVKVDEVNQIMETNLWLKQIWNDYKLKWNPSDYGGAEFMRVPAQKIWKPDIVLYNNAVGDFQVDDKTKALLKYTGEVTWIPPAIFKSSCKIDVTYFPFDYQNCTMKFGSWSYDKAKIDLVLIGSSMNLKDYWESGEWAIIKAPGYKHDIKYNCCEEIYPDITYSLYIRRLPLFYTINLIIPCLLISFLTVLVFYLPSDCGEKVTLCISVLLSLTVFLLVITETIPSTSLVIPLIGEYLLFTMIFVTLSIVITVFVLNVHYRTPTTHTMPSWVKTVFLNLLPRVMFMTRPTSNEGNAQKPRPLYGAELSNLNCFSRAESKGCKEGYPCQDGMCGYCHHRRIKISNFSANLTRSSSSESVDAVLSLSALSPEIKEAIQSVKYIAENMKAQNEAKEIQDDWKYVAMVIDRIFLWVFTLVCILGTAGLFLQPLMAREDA

[5] = Binding affinity to rat forebrain alpha7* nACHR at 10 uM
hERG (KCNH2) = hERG (KCNH2) (Homo sapiens, UniProt Q12809); experiment: Inhibition of human recombinant ERG expressed in HEK293 cells at 10 uM by fluorescence-based membrane potential analysis; format: cell-based; conditions: HEK293 cells expressing human recombinant ERG
Method in brief: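 HEK293 cells stably expressing recombinant human hERG, read in a fluorescence-based membrane potential assay. Test compound at 10 μM, compared with a negative control.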

[6] = Metabolic stability in human liver microsomes assessed as unchanged parent compound at 1 uM after 60 mins; format: ADME, Microsome; conditions: read-out: Stability
Method in brief: (§2)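 Test article incubated with human liver microsomes at 1 and 10 μM. Samples taken at 0, 15, 30 and 60 min, and parent remaining quantified by LC-MS/MS.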

[7] = Inhibition of opioid receptor at 10 uM
[8] = Inhibition of sigma receptor at 10 uM
Mus musculus [9] = experiment: Antidepressant activity in BALB/cJ mouse assessed as reduction in immobility at 5 mg/kg, po measured after 30 mins post drug administration by forced swim test; format: functional, organism-based; design: dose 5 mg/kg
Method in brief: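 Male BALB/cJ mice aged 8–10 weeks; drug given in injectable water by oral gavage at 10 mL/kg. Thirty minutes later each mouse was placed in water at 23±1 °C, 12 cm deep. Immobility time was recorded over a 6 min trial. n = 9–10/group; ANOVA followed by Fisher's PLSD.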

[10] = Metabolic stability in human liver microsomes assessed as unchanged parent compound at 10 uM after 60 mins; format: ADME, Microsome; conditions: read-out: Stability
Method in brief: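 Test article incubated with human liver microsomes at 1 μM and 10 μM; aliquots taken at 0, 15, 30 and 60 min and analysed by LC-MS/MS for remaining unchanged parent drug.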

Liver microsomes [11] = experiment: Drug metabolism in human liver microsomes assessed as unchanged parent compound at 1 to 10 uM; format: ADME, Microsome; conditions: TDE = time-dependent effect; method in brief: as §2
[12] = Metabolic stability in rat liver microsomes assessed as unchanged parent compound at 10 uM after 60 mins; format: ADME, Microsome; conditions: read-out: Stability
[13] = biological target: Neuronal acetylcholine receptor subunit alpha-7 (Rattus norvegicus, UniProt Q05941); experiment: Binding affinity to rat alpha7 nACHR […]
[14] = Plasma protein binding in mouse at 0.1 to 10 uM by equilibrium dialysis; format: ADME, cell-free; conditions: read-out: PPB (converted)
Method in brief: (§3)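 Equilibrium dialysis against human or mouse plasma, with test compound at 0, 0.1, 1 and 10 μM; results expressed as mean percentage of compound bound to plasma proteins.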

CYP2D6 [15] = biological target: T3, CYP2D6 (Homo sapiens, UniProt P10635); experiment: Inhibition of human liver microsome CYP2D6 using […] as substrate assessed as residual activity at 10 uM; format: ADME; conditions: human liver microsomes, probe burfuralol, read-out: Activity; method in brief: as §1
T3 sequence (P10635 whole entry): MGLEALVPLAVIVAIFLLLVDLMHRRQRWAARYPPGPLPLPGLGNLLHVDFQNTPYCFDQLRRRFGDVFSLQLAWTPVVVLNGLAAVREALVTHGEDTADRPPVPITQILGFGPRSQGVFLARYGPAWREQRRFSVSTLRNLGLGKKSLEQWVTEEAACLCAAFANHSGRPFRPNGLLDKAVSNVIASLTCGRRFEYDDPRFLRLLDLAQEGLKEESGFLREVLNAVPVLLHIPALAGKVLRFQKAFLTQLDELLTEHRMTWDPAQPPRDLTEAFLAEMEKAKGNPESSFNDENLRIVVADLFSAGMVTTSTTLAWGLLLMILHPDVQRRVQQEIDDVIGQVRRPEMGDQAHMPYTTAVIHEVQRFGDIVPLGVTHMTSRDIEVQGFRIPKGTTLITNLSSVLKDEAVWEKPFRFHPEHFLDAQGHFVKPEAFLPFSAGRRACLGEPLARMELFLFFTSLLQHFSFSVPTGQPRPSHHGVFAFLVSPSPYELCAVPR

CYP2B6 [16] = biological target: T4, CYP2B6 (Homo sapiens, UniProt P20813); experiment: Inhibition of human liver microsome CYP2B6 using bupropion as substrate assessed as residual activity at 10 uM; format: ADME; conditions: human liver microsomes, probe bupropion, read-out: Activity; method in brief: as §1
T4 sequence (P20813 whole entry): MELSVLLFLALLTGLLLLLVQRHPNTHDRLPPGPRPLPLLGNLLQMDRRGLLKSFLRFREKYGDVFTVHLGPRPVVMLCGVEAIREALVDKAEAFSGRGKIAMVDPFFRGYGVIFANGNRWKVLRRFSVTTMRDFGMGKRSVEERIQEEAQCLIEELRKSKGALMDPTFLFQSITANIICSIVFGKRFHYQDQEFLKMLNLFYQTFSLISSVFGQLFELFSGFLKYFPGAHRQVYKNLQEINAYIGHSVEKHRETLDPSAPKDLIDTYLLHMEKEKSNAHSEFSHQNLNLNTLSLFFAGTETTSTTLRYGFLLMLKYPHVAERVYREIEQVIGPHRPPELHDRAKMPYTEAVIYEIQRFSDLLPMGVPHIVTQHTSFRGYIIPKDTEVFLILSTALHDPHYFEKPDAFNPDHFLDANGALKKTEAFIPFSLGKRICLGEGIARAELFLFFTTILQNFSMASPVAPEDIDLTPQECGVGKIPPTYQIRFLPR

CYP1A2 [17] = biological target: T5, CYP1A2 (Homo sapiens, UniProt P05177); experiment: Inhibition of human liver microsome CYP1A2 using phenacetin as substrate assessed as residual activity at 10 uM; format: ADME; conditions: human liver microsomes, probe phenacetin, read-out: Activity; method in brief: as §1
T5 sequence (P05177 whole entry): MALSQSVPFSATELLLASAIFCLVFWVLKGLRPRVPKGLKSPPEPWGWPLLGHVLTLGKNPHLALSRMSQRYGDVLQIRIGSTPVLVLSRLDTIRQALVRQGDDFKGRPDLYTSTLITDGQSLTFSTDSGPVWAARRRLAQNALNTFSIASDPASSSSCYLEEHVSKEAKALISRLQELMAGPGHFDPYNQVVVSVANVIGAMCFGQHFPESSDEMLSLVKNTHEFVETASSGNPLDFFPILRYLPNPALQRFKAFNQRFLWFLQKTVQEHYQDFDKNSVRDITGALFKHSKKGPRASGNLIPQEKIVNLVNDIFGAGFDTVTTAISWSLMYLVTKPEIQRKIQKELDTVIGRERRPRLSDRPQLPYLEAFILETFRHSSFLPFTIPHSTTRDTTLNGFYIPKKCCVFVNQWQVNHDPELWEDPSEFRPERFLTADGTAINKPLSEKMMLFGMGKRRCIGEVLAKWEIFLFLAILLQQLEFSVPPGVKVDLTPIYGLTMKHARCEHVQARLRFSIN

[18] = Inhibition of GABA receptor at 10 uM
CYP1A2 [19] = biological target: T5, CYP1A2; experiment: Inhibition of human liver microsome CYP1A2 using phenacetin as substrate assessed as residual activity at 1 uM; format: ADME; conditions: human liver microsomes, probe phenacetin, read-out: Activity; method in brief: as §1
[20] = Displacement of [3H]epibatidine from rat forebrain alpha4beta2* nACHR
[21] = biological target: Acetylcholine receptor; alpha1/beta1/delta/gamma (Homo sapiens) (UniProt P02708+P07510+P11230+Q07001); experiment: Agonist activity at alpha1betagammadelta nACHR in human TE671/RD cells by 86Rb+ efflux assay; format: functional, cell-based
[22] = Inhibition of muscarinic receptor at 10 uM
[23] = biological target: T2, Neuronal acetylcholine receptors; alpha-3/beta-4, alpha-5, beta-2 (Homo sapiens); experiment: Agonist activity at alpha3beta4alpha5beta2 nACHR in human SH-SY5Y cells at 10 uM by 86Rb+ efflux assay; format: functional, cell-based
[24] = Inhibition of dopamine receptor at 10 uM
[25] = Plasma protein binding in human at 0.1 to 10 uM by equilibrium dialysis; format: ADME, cell-free; conditions: read-out: PPB (converted); method in brief: as §3
[26] = Inhibition of histamine receptor at 10 uM
CYP2B6 [27] = biological target: T4, CYP2B6; experiment: Inhibition of human liver microsome CYP2B6 using bupropion as a substrate assessed as residual activity at 1 uM; format: ADME; conditions: human liver microsomes, probe bupropion, read-out: Activity; method in brief: as §1
CYP2D6 [28] = biological target: T3, CYP2D6; experiment: Inhibition of human liver microsome CYP2D6 using bufuralol as substrate assessed as residual activity at 1 uM; format: ADME; conditions: human liver microsomes, probe bufuralol, read-out: Activity; method in brief: as §1
[29] = biological target: Neuronal acetylcholine receptor; alpha2/beta4 (Rattus norvegicus, UniProt P12389+P12392); experiment: Displacement of [3H]epibatidine from rat alpha2beta4 nACHR; format: protein-complex assay
CYP3A4 [30] = biological target: T6, CYP3A4 (Homo sapiens, UniProt P08684); experiment: Inhibition of human liver microsome CYP3A4 using testosterone as substrate assessed as residual activity at 10 uM; format: ADME; conditions: human liver microsomes, probe testosterone, read-out: Activity; method in brief: as §1
T6 sequence (P08684 whole entry): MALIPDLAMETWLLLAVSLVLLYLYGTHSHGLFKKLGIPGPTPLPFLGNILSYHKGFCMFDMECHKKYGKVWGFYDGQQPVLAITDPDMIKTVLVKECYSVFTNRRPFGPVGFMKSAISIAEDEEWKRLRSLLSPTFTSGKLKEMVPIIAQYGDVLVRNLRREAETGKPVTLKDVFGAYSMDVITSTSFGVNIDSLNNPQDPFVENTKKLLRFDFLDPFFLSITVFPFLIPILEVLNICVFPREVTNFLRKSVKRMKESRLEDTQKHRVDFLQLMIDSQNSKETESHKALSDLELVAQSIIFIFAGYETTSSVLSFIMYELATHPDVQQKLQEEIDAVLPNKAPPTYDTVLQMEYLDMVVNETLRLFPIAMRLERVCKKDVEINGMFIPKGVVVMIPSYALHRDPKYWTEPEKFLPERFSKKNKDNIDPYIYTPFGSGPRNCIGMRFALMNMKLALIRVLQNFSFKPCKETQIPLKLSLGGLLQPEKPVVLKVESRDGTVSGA

Mus musculus [31] = experiment: Antidepressant activity in BALB/cJ mouse assessed as reduction in immobility at 5 mg/kg, ip measured after 30 mins post drug administration by forced swim test; format: functional, organism-based; design: dose 5 mg/kg
Method in brief: (§4)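 Male BALB/cJ mice aged 8–10 weeks; drug given in injectable water by IP injection at 10 mL/kg. Thirty minutes later each mouse was placed in a glass cylinder of water at 23±1 °C, 12 cm deep. Immobility (floating) was scored over a 6 min trial. n = 9–10/group; ANOVA followed by Fisher's PLSD versus vehicle.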

CYP3A4 [32] = biological target: T6, CYP3A4; experiment: Inhibition of human liver microsome CYP3A4 using midazolam as substrate assessed as residual activity at 1 uM; format: ADME; conditions: human liver microsomes, probe midazolam, read-out: Activity; method in brief: as §1
CYP2C9 [33] = biological target: T7, CYP2C9 (Homo sapiens, UniProt P11712); experiment: Inhibition of human liver microsome CYP2C9 using diclofenac as substrate assessed as residual activity at 10 uM; format: ADME; conditions: human liver microsomes, probe diclofenac, read-out: Activity; method in brief: as §1
T7 sequence (P11712 whole entry): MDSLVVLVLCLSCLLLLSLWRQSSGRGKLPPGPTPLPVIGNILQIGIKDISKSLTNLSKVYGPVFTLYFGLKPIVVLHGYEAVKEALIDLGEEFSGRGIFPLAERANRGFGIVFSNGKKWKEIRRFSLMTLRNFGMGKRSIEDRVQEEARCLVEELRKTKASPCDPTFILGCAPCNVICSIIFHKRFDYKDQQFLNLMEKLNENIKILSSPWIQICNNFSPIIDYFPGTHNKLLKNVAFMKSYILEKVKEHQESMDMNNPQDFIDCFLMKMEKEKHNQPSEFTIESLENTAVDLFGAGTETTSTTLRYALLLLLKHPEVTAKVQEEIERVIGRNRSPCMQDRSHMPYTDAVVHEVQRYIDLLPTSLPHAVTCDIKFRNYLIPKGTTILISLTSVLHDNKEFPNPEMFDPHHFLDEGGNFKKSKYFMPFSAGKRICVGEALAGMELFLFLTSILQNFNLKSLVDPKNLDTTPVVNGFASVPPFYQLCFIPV

CYP2C19 [34] = biological target: T1, CYP2C19; experiment: Inhibition of human liver microsome CYP2C19 using mephenytoin as substrate assessed as residual activity at 10 uM; format: ADME; conditions: human liver microsomes, probe mephenytoin, read-out: Activity; method in brief: as §1
[35] = biological target: Neuronal acetylcholine receptor; alpha4/beta4 (Rattus norvegicus, UniProt P09483+P12392); experiment: Displacement of [3H]epibatidine from rat alpha4beta4 nACHR; format: protein-complex assay
[36] = Inhibition of adrenergic receptor at 10 uM
CYP3A4 [37] = biological target: T6, CYP3A4; experiment: Inhibition of human liver microsome CYP3A4 using midazolam as substrate assessed as residual activity at 10 uM; format: ADME; conditions: human liver microsomes, probe midazolam, read-out: Activity; method in brief: as §1
[38] = Metabolic stability in rat liver microsomes assessed as unchanged parent compound at 1 uM after 60 mins; format: ADME, Microsome; conditions: read-out: Stability
CYP3A4 [39] = biological target: T6, CYP3A4; experiment: Inhibition of human liver microsome CYP3A4 using testosterone as substrate assessed as residual activity at 1 uM; format: ADME; conditions: human liver microsomes, probe testosterone, read-out: Activity; method in brief: as §1
[40] = biological target: Neuronal acetylcholine receptor; alpha3/beta2 (Rattus norvegicus, UniProt P04757+P12390); experiment: Displacement of [3H]epibatidine from rat alpha3beta2 nACHR; format: protein-complex assay
CYP2C9 [41] = biological target: T7, CYP2C9; experiment: Inhibition of human liver microsome CYP2C9 using diclofenac as substrate assessed as residual activity at 1 uM; format: ADME; conditions: human liver microsomes, probe diclofenac, read-out: Activity; method in brief: as §1
Mus musculus [42] = experiment: Antidepressant activity in BALB/cJ mouse assessed as reduction in immobility at 1 mg/kg, ip measured after 30 mins post drug administration by forced swim test; format: functional, organism-based; design: dose 1 mg/kg; method in brief: as §4

Cc1cc(OC[C@@H]2CCN2)on1
Drug metabolism (Liver microsomes [1]): tde | activity at 1 µM (CYP2C19 [2]): < 70% | inhibition [3]: > 50% | Efficacy [4]: > 70% | Ki [5]: 6790 nM | inhibition at 10 µM (hERG (KCNH2)): 0% | remaining at 1 h, 1 µM [6]: 53.4% | inhibition [7]: > 50% | inhibition [8]: > 50% | Activity (Mus musculus [9]): Active | remaining at 1 h, 10 µM [10]: 67.2% | Drug metabolism (Liver microsomes [11]): tde | remaining at 1 h, 10 µM [12]: 73.7% | Ki [13]: 2890 nM | fraction unbound at up to 10 µM [14]: 0.871 | activity at 10 µM (CYP2D6 [15]): < 70% | activity at 10 µM (CYP2B6 [16]): < 70% | activity at 10 µM (CYP1A2 [17]): < 70% | inhibition [18]: > 50% | activity at 1 µM (CYP1A2 [19]): < 70% | Ki [20]: 12 nM | Activity [21]: inactive | inhibition [22]: > 50% | Efficacy [23]: 120% | inhibition [24]: > 50% | fraction unbound at up to 10 µM [25]: 0.918 | inhibition [26]: > 50% | activity at 1 µM (CYP2B6 [27]): < 70% | activity at 1 µM (CYP2D6 [28]): < 70% | Ki [29]: 311 nM | activity at 10 µM (CYP3A4 [30]): < 70% | Activity (Mus musculus [31]): Active | activity at 1 µM (CYP3A4 [32]): < 70% | activity at 10 µM (CYP2C9 [33]): < 70% | activity at 10 µM (CYP2C19 [34]): < 70% | Ki [35]: 86 nM | inhibition [36]: > 50% | activity at 10 µM (CYP3A4 [37]): < 70% | remaining at 1 h, 1 µM [38]: 67.5% | activity at 1 µM (CYP3A4 [39]): < 70% | Ki [40]: 8.7 nM | activity at 1 µM (CYP2C9 [41]): < 70% | Activity (Mus musculus [42]): Active
